Measured values published in ChEMBL document CHEMBL1155761, “Isolation and structure of five new cancer cell growth inhibitory bufadienolides from the Chinese traditional drug Ch'an Su” (J Nat Prod, 2001).
Converted amounts (≈) assume the structure as drawn.

How the values were obtained:
Format in all cases: functional, cell-based
KB = assay: Cytotoxicity against human KB cells after 72 hrs by MTT assay
How it was run: (§1)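 Cells seeded per well in 0.2 mL culture medium: 2 × 10^4 cells for KB and HL-60, 5 × 10^3 cells for MH-60. Treated in triplicate with graded concentrations of test samples (5 µL added per well), then incubated 72 h at 37 °C in 5% CO2.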

SF-268 = assay: Cytotoxicity against human SF268 cells after 72 hrs by MTT assay; conditions: SF-268, 72 h
HL-60 = assay: Cytotoxicity against human HL60 cells after 72 hrs by MTT assay; conditions: HL-60, 72 h; how it was run: as §1
MCF7 = assay: Cytotoxicity against human MCF7 cells after 72 hrs by MTT assay; conditions: MCF7, 72 h
MH60 = assay: Cytotoxicity against mouse MH60 cells after 72 hrs by MTT assay; conditions: MH60, 72 h; how it was run: as §1
DU-145 = assay: Cytotoxicity against human DU145 cells after 72 hrs by MTT assay; conditions: DU-145, 72 h
KM-20L2 = assay: Cytotoxicity against human KM20L2 cells after 72 hrs by MTT assay; conditions: KM-20L2, 72 h
BXPC-3 = assay: Cytotoxicity against human BxPC3 cells after 72 hrs by MTT assay; conditions: BXPC-3, 72 h
NCI-H460 = assay: Cytotoxicity against human NCI-H460 cells after 72 hrs by MTT assay; conditions: NCI-H460, 72 h

| SMILES | IC50 (KB) [µg/mL] | IC50 (SF-268) [µg/mL] | IC50 (HL-60) [µg/mL] | IC50 (MCF7) [µg/mL] | IC50 (MH60) [µg/mL] | IC50 (DU-145) [µg/mL] | IC50 (KM-20L2) [µg/mL] | IC50 (BXPC-3) [µg/mL] | IC50 (NCI-H460) [µg/mL] |
| --- | --- | --- | --- | --- | --- | --- | --- | --- | --- |
| C[C@]12CC[C@H](O)C[C@H]1CC[C@@H]1[C@@H]2C[C@@H](O)[C@]2(C)[C@@H](c3ccc(=O)oc3)C[C@H]3O[C@]132 | 0.97 (≈ 2.42 µM) | 0.046 (≈ 0.115 µM) | 0.045 (≈ 0.112 µM) | 0.066 (≈ 0.165 µM) | > 25 | 0.041 (≈ 0.102 µM) | 0.012 (≈ 0.03 µM) | 0.12 (≈ 0.3 µM) | 0.017 (≈ 0.0424 µM) |
| C[C@]12CC[C@H]3[C@@H](CC[C@@H]4C[C@@H](O)CC[C@@]43C=O)[C@]13OC3[C@H](O)[C@@H]2c1ccc(=O)oc1 (some centres not stated) | 0.65 (≈ 1.57 µM) | > 1 | 3 (≈ 7.24 µM) | > 1 | > 25 | > 1 | > 1 | > 1 | > 1 |
| C[C@]12[C@H](CC[C@@H]3[C@@H]1CC[C@]1(C)[C@@H](c4ccc(=O)oc4)CC[C@]31O)C[C@@H](O)C[C@H]2O | 0.19 (≈ 0.472 µM) | 0.0044 (≈ 0.0109 µM) | < 0.01 | 0.012 (≈ 0.0298 µM) | > 25 | 0.005 (≈ 0.0124 µM) | 0.011 (≈ 0.0273 µM) | 0.024 (≈ 0.0596 µM) | 0.014 (≈ 0.0348 µM) |
| C[C@]12CC[C@H]3[C@@H](CC[C@@H]4C[C@@H](O)CC[C@@]43C=O)[C@@]1(O)CC[C@@H]2c1ccc(=O)oc1 |  | 0.0047 (≈ 0.0117 µM) | < 0.01 | 0.0072 (≈ 0.018 µM) | > 25 | 0.0046 (≈ 0.0115 µM) | 0.0082 (≈ 0.0205 µM) | 0.014 (≈ 0.035 µM) | 0.018 (≈ 0.0449 µM) |
| C[C@]12CC[C@H](OC=O)C[C@H]1CC[C@@H]1[C@@H]2CC[C@]2(C)[C@@H](c3ccc(=O)oc3)C[C@H]3O[C@]132 | 3.4 (≈ 8.24 µM) | 0.38 (≈ 0.921 µM) | 1 (≈ 2.42 µM) | 0.6 (≈ 1.45 µM) | 8.1 (≈ 19.6 µM) | 0.42 (≈ 1.02 µM) | 0.54 (≈ 1.31 µM) | 1.6 (≈ 3.88 µM) | 0.53 (≈ 1.28 µM) |
| CC(=O)O[C@H]1[C@H]2O[C@]23[C@@H]2C[C@H](O)[C@@H]4C[C@@H](O)CC[C@]4(C)[C@H]2CC[C@]3(C)[C@H]1c1ccc(=O)oc1 | 0.87 (≈ 1.9 µM) | 0.32 (≈ 0.698 µM) | 0.038 (≈ 0.0829 µM) | 0.36 (≈ 0.785 µM) | > 25 | 0.21 (≈ 0.458 µM) | 0.28 (≈ 0.611 µM) | 0.46 (≈ 1 µM) | 0.74 (≈ 1.61 µM) |
| C[C@]12CC[C@H]3[C@@H](CC[C@@H]4C[C@@H](O)CC[C@@]43CO)[C@]13O[C@@H]3C[C@@H]2c1ccc(=O)oc1 | 1.2 (≈ 3 µM) | 0.25 (≈ 0.624 µM) | 0.48 (≈ 1.2 µM) | 0.33 (≈ 0.824 µM) | > 25 | 0.38 (≈ 0.949 µM) | 0.45 (≈ 1.12 µM) | 0.63 (≈ 1.57 µM) | 0.44 (≈ 1.1 µM) |
| CC(=O)O[C@H]1C[C@]2(O)[C@@H]3CC[C@]4(O)C[C@@H](O)CC[C@]4(C)[C@H]3CC[C@]2(C)[C@H]1c1ccc(=O)oc1 | 0.2 (≈ 0.434 µM) | 0.033 (≈ 0.0717 µM) | < 0.01 | 0.046 (≈ 0.0999 µM) | > 25 | 0.024 (≈ 0.0521 µM) | 0.034 (≈ 0.0738 µM) | 0.11 (≈ 0.239 µM) | 0.048 (≈ 0.104 µM) |
| CC(=O)O[C@H]1[C@H]2O[C@]23[C@@H]2CC[C@@H]4C[C@@H](O)CC[C@]4(C)[C@H]2C[C@@H](O)[C@]3(C)[C@H]1c1ccc(=O)oc1 | 0.79 (≈ 1.72 µM) |  | < 0.01 |  | > 25 |  |  |  |  |
| C[C@]12CC[C@H]3[C@@H](CC[C@@H]4C[C@@H](O)CC[C@@]43CO)[C@]13O[C@@H]3[C@H](O)[C@@H]2c1ccc(=O)oc1 | 3.9 (≈ 9.36 µM) |  | 0.49 (≈ 1.18 µM) |  | > 25 |  |  |  |  |
| C[C@]12CC[C@H](O)C[C@H]1CC[C@@H]1[C@@H]2CC[C@]2(C)[C@@H](c3ccc(=O)oc3)CC[C@]12O [BUFALIN] | 0.67 (≈ 1.73 µM) |  | < 0.01 |  | > 25 |  |  |  |  |
| C[C@]12CC[C@H](O)C[C@H]1CC[C@@H]1[C@@H]2CC[C@]2(C)[C@@H](c3ccc(=O)oc3)C[C@H]3O[C@]132 [BUFOGENIN] | 1.3 (≈ 3.38 µM) |  | 0.5 (≈ 1.3 µM) |  | 10 (≈ 26 µM) |  |  |  |  |
| CC(=O)O[C@H]1C[C@]2(O)[C@@H]3CC[C@@H]4C[C@@H](O)CC[C@]4(C)[C@H]3CC[C@]2(C)[C@H]1c1ccc(=O)oc1 [BUFOTALIN] | 0.19 (≈ 0.427 µM) |  | < 0.01 |  | > 25 |  |  |  |  |
| CC(=O)O[C@H]1[C@H]2O[C@]23[C@@H]2CC[C@@H]4C[C@@H](O)CC[C@]4(C)[C@H]2CC[C@]3(C)[C@H]1c1ccc(=O)oc1 [CINOBUFAGIN] | 0.21 (≈ 0.475 µM) |  | < 0.01 |  | > 25 |  |  |  |  |
| CC(=O)O[C@H]1[C@H]2O[C@]23[C@@H]2CC[C@]4(O)C[C@@H](O)CC[C@]4(C)[C@H]2CC[C@]3(C)[C@H]1c1ccc(=O)oc1 [CINOBUFOTALIN] | 0.37 (≈ 0.807 µM) |  | 0.047 (≈ 0.102 µM) |  | > 25 |  |  |  |  |
| C[C@]12CC[C@H](O)C[C@H]1CC[C@@H]1[C@@H]2CC[C@]2(C)[C@@H](c3ccc(=O)oc3)[C@@H](O)C[C@]12O [DESACETYLBUFOTALIN] | 0.79 (≈ 1.96 µM) |  | 0.025 (≈ 0.0621 µM) |  | > 25 |  |  |  |  |
| C[C@]12CC[C@H](O)C[C@H]1CC[C@@H]1[C@@H]2CC[C@]2(C)[C@@H](c3ccc(=O)oc3)[C@@H](O)[C@H]3O[C@]132 [DESACETYLCINOBUFAGIN] | 0.44 (≈ 1.1 µM) |  | 1 (≈ 2.5 µM) |  | > 25 |  |  |  |  |
| C[C@]12CC[C@H](O)C[C@@]1(O)CC[C@@H]1[C@@H]2CC[C@]2(C)[C@@H](c3ccc(=O)oc3)[C@@H](O)[C@H]3O[C@]132 [DESACETYLCINOBUFOTALIN] | 10 (≈ 24 µM) |  | 4.3 (≈ 10.3 µM) |  | > 25 |  |  |  |  |
| C[C@]12CC[C@H](O)C[C@H]1CC[C@@H]1[C@@H]2[C@H](O)C[C@]2(C)[C@@H](c3ccc(=O)oc3)CC[C@]12O [GAMABUFOTALIN] | 0.75 (≈ 1.86 µM) |  | 0.014 (≈ 0.0348 µM) |  | > 25 |  |  |  |  |
| C[C@]12CC[C@H](O)C[C@@]1(O)CC[C@@H]1[C@@H]2CC[C@]2(C)[C@@H](c3ccc(=O)oc3)CC[C@]12O [TELOCINOBUFAGIN] | 1.3 (≈ 3.23 µM) |  | < 0.01 |  | > 25 |  |  |  |  |
